Columns and labels:
Rattus norvegicus [1] = species: Rattus norvegicus; assay: Biodistribution of In-LDTA (conjugated with galactose BSA)protein using [111In]- in mature female Sprague-Dawley rat liver after injecting for 24 hour.; type: ADME, organism-based; conditions: in vivo
Procedure, shortened: (§1)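 SCN-LDTPA was coupled (pH 9 bicine, 24 h, RT) to BSA, mannosylated BSA or galactosylated BSA and FPLC-purified. The conjugate (400 μg) was labeled with 340 μCi 111In acetate at pH 5.5 for 45 min and gel-filtered. Mature female Sprague-Dawley rats received 19 μg of conjugate; four rats per time point. Blood, liver, bone, kidney and colon were taken and reported as %ID/organ.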

Rattus norvegicus [2] = species: Rattus norvegicus; assay: Biodistribution of Gd-DTA (conjugated with BSA)protein using [111In]- in mature female Sprague-Dawley rat liver after injecting for 48 hour.; type: ADME, organism-based; conditions: in vivo
Procedure, shortened: (§2)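 Conjugate of SCN-LDTPA with BSA, mannosylated BSA or galactosylated BSA (10 equiv chelate, pH 9 bicine, RT 24 h; FPLC-purified) was labelled with 340 μCi 111In acetate at pH 5.5 for 45 min. It was then gel-filtered (Biospin-6) and checked for purity by FPLC. Mature female Sprague-Dawley rats received 19 μg of conjugate. Four rats per time point (1, 4, 24, 48 h) were killed; blood, liver, bone, kidney and colon were taken and %ID/organ was calculated.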

[3] = Gadolinium(III) stability constants (log K value) for the compound polyamino carboxylate derivative; type: physicochemical; conditions: 0.1 M KCl
Procedure, shortened: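 Potentiometric titration under argon at 25.00(5) °C in 0.100 M KCl, meter calibrated to read -log [H+] with dilute standard HCl. LDTPA with an equimolar amount of GdCl3 titrated with CO2-free 0.0999 M KOH, added in 0.100 mL aliquots, up to pH 11. Ligand protonation constants came from a parallel titration without metal. Constants were computed from the titration data.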

Rattus norvegicus [4] = species: Rattus norvegicus; assay: Biodistribution of Gd-LDTA (conjugated with mannose BSA) protein using [111In]- in mature female Sprague-Dawley rat colon after injecting for 24 hour.; type: ADME, organism-based; conditions: in vivo; procedure, shortened: as §2
Rattus norvegicus [5] = species: Rattus norvegicus; assay: Biodistribution of Gd-LDTA (conjugated with mannose BSA) protein using [111In]- in mature female Sprague-Dawley rat kidney after injecting for 4 hour.; type: ADME, organism-based; conditions: in vivo
Rattus norvegicus [6] = species: Rattus norvegicus; assay: Biodistribution of Gd-DTA (conjugated with BSA)protein using [111In]- in mature female Sprague-Dawley rat bone after injecting for 1 hour.; type: ADME, organism-based, Bone element; conditions: in vivo; procedure, shortened: as §2
Rattus norvegicus [7] = species: Rattus norvegicus; assay: Biodistribution of In-LDTA (conjugated with galactose BSA)protein using [111In]- in mature female Sprague-Dawley rat kidney after injecting for 1 hour.; type: ADME, organism-based; conditions: in vivo; procedure, shortened: as §1
Rattus norvegicus [8] = species: Rattus norvegicus; assay: Biodistribution of In-LDTA (conjugated with mannoseBSA) protein using [111In]- in mature female Sprague-Dawley rat liver after injecting for 4 hour.; type: ADME, organism-based; conditions: in vivo; procedure, shortened: as §1
Rattus norvegicus [9] = species: Rattus norvegicus; assay: Biodistribution of In-LDTA (conjugated with BSA)protein using [111In]- in mature female Sprague-Dawley rat colon after injecting for 24 hour.; type: ADME, organism-based; conditions: in vivo; procedure, shortened: as §1
Rattus norvegicus [10] = species: Rattus norvegicus; assay: Biodistribution of Gd-LDTA (conjugated with mannose BSA) protein using [111In]- in mature female Sprague-Dawley rat blood after injecting for 24 hour.; type: ADME, organism-based; conditions: in vivo; procedure, shortened: as §2
Rattus norvegicus [11] = species: Rattus norvegicus; assay: Biodistribution of Gd-DTA (conjugated with BSA)protein using [153Gd]- in mature female Sprague-Dawley rat bone marrow after injecting for 4 hour.; conditions: in vivo
Rattus norvegicus [12] = species: Rattus norvegicus; assay: Biodistribution of In-LDTA (conjugated with mannoseBSA) protein using [111In]- in mature female Sprague-Dawley rat kidney after injecting for 1 hour.; type: ADME, organism-based; conditions: in vivo; procedure, shortened: as §1
Rattus norvegicus [13] = species: Rattus norvegicus; assay: Biodistribution of In-LDTA (conjugated with galactose BSA)protein using [111In]- in mature female Sprague-Dawley rat colon after injecting for 4 hour.; type: ADME, organism-based; conditions: in vivo; procedure, shortened: as §1
Rattus norvegicus [14] = species: Rattus norvegicus; assay: Biodistribution of Gd-DTA (conjugated with BSA)protein using [111In]- in mature female Sprague-Dawley rat blood after injecting for 48 hour.; type: ADME, organism-based; conditions: in vivo; procedure, shortened: as §2
Rattus norvegicus [15] = species: Rattus norvegicus; assay: Biodistribution of In-LDTA (conjugated with BSA) protein using [111In]- in mature female Sprague-Dawley rat colon after injecting for 1 hour.; type: ADME, organism-based; conditions: in vivo; procedure, shortened: as §1
Rattus norvegicus [16] = species: Rattus norvegicus; assay: Biodistribution of In-LDTA (conjugated with galactose BSA)protein using [111In]- in mature female Sprague-Dawley rat liver after injecting for 1 hour.; type: ADME, organism-based; conditions: in vivo; procedure, shortened: as §1
Rattus norvegicus [17] = species: Rattus norvegicus; assay: Biodistribution of Gd-DTA (conjugated with BSA)protein using [153Gd]- in mature female Sprague-Dawley rat bone after injecting for 48 hour.; conditions: in vivo
Rattus norvegicus [18] = species: Rattus norvegicus; assay: Biodistribution of Gd-LDTA (conjugated with mannose BSA) protein using [111In]- in mature female Sprague-Dawley rat liver after injecting for 1 hour.; type: ADME, organism-based; conditions: in vivo
Rattus norvegicus [19] = species: Rattus norvegicus; assay: Biodistribution of Gd-DTA (conjugated with BSA)protein using [111In]- in mature female Sprague-Dawley rat colon after injecting for 24 hour.; type: ADME, organism-based; conditions: in vivo; procedure, shortened: as §2
Rattus norvegicus [20] = species: Rattus norvegicus; assay: Biodistribution of In-LDTA (conjugated with mannoseBSA) protein using [111In]- in mature female Sprague-Dawley rat bone after injecting for 4 hour.; type: ADME, organism-based, Bone element; conditions: in vivo; procedure, shortened: as §1
Rattus norvegicus [21] = species: Rattus norvegicus; assay: Biodistribution of Gd-LDTA (conjugated with galactose BSA) protein using [111In]- in mature female Sprague-Dawley rat blood after injecting for 4 hour.; type: ADME, organism-based; conditions: in vivo; procedure, shortened: as §2
Rattus norvegicus [22] = species: Rattus norvegicus; assay: Biodistribution of Gd-LDTA (conjugated with galactose BSA) protein using [111In]- in mature female Sprague-Dawley rat colon after injecting for 4 hour.; type: ADME, organism-based; conditions: in vivo; procedure, shortened: as §2
Rattus norvegicus [23] = species: Rattus norvegicus; assay: Biodistribution of In-LDTA (conjugated with mannoseBSA) protein using [111In]- in mature female Sprague-Dawley rat kidney after injecting for 4 hour.; type: ADME, organism-based; conditions: in vivo; procedure, shortened: as §1
Rattus norvegicus [24] = species: Rattus norvegicus; assay: Biodistribution of In-LDTA (conjugated with mannoseBSA)protein using [111In]- in mature female Sprague-Dawley rat blood after injecting for 4 hour.; type: ADME, organism-based; conditions: in vivo; procedure, shortened: as §1
Rattus norvegicus [25] = species: Rattus norvegicus; assay: Biodistribution of Gd-LDTA (conjugated with galactose BSA) protein using [111In]- in mature female Sprague-Dawley rat colon after injecting for 24 hour.; type: ADME, organism-based; conditions: in vivo; procedure, shortened: as §2
Rattus norvegicus [26] = species: Rattus norvegicus; assay: Biodistribution of Gd-LDTA (conjugated with galactose BSA) protein using [111In]- in mature female Sprague-Dawley rat bone marrow after injecting for 1 hour.; type: ADME, organism-based; conditions: in vivo
Rattus norvegicus [27] = species: Rattus norvegicus; assay: Biodistribution of Gd-DTA (conjugated with BSA)protein using [111In]- in mature female Sprague-Dawley rat liver after injecting for 4 hour.; type: ADME, organism-based; conditions: in vivo; procedure, shortened: as §2
Rattus norvegicus [28] = species: Rattus norvegicus; assay: Biodistribution of Gd-LDTA (conjugated with mannose BSA) protein using [111In]- in mature female Sprague-Dawley rat blood after injecting for 48 hour.; type: ADME, organism-based; conditions: in vivo; procedure, shortened: as §2
Rattus norvegicus [29] = species: Rattus norvegicus; assay: Biodistribution of In-LDTA (conjugated with mannoseBSA) protein using [111In]- in mature female Sprague-Dawley rat bone after injecting for 48 hour.; type: ADME, organism-based, Bone element; conditions: in vivo; procedure, shortened: as §1

Nc1ccc(CC(C(=O)O)N(CCN(CC(=O)O)CC(=O)O)CCN(CC(=O)O)CC(=O)O)cc1 (centres undefined)
ID/organ (Rattus norvegicus [1]): 65.4%
ID/organ (Rattus norvegicus [2]): 17.4%
Log K [3]: 22
ID/organ (Rattus norvegicus [4]): 0.403%
ID/organ (Rattus norvegicus [5]): 0.542%
ID/organ (Rattus norvegicus [6]): 18.1%
ID/organ (Rattus norvegicus [7]): 0.0446%
ID/organ (Rattus norvegicus [8]): 87.6%
ID/organ (Rattus norvegicus [9]): 9.4%
ID/organ (Rattus norvegicus [10]): 0.063%
ID/organ (Rattus norvegicus [11]): 1.75%
ID/organ (Rattus norvegicus [12]): 0.144%
ID/organ (Rattus norvegicus [13]): 4.8%
ID/organ (Rattus norvegicus [14]): 3.37%
ID/organ (Rattus norvegicus [15]): 0.86%
ID/organ (Rattus norvegicus [16]): 99.7%
ID/organ (Rattus norvegicus [17]): 35.9%
ID/organ (Rattus norvegicus [18]): 70.2%
ID/organ (Rattus norvegicus [19]): 2.83%
ID/organ (Rattus norvegicus [20]): 10.1%
ID/organ (Rattus norvegicus [21]): 0.045%
ID/organ (Rattus norvegicus [22]): 4.09%
ID/organ (Rattus norvegicus [23]): 0.244%
ID/organ (Rattus norvegicus [24]): 0.149%
ID/organ (Rattus norvegicus [25]): 6.07%
ID/organ (Rattus norvegicus [26]): 0.031%
ID/organ (Rattus norvegicus [27]): 18.6%
ID/organ (Rattus norvegicus [28]): 0.04%
ID/organ (Rattus norvegicus [29]): 9.84%

Reference: ChEMBL document CHEMBL1129260, “Evaluation of the stability and animal biodistribution of gadolinium (III) benzylamine-derivatized diethylenetriaminepentaacetic acid” (J Med Chem, 1996)
